Results: ChEMBL document CHEMBL1153878, “Hansch analysis of veratric acid derivatives as antimicrobial agents” (2009)
In brackets after ≈: the same amount, converted by molar mass. Several values for one entry are separate records, joined by “and”; a condition that tells them apart may be missing. Equal entries are not always repeated.

How the values were obtained:
Format in all cases: functional
[1] = test system: Staphylococcus aureus; experiment: Antibacterial activity against Staphylococcus aureus MTCC 1430 by serial dilution method; set-up: -logMIC: scale not given here
How it was run: (§1)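 Tube serial dilution in 1 ml sterile double strength nutrient broth I.P., test range […] per ml. Inoculum: […] of a saline suspension at 10⁵ cfu/ml from a fresh 24-h culture, grown in double strength nutrient broth at 37 ± 1 °C. […] Exact MIC refined by further dilution of the stock.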

[2] = test system: Escherichia coli; experiment: Antibacterial activity against Escherichia coli MTCC 739 by serial dilution method; set-up: -logMIC: scale not given here; how it was run: as §1
[3] = test system: Aspergillus niger; experiment: Antifungal activity against Aspergillus niger MTCC 2425 by serial dilution method; set-up: -logMIC: scale not given here
[4] = test system: Bacillus subtilis; experiment: Antibacterial activity against Bacillus subtilis MTCC 2423 by serial dilution method; set-up: -logMIC: unit not given here; how it was run: as §1
[5] = test system: Candida albicans; experiment: Antifungal activity against Candida albicans MTCC 227 by serial dilution method; set-up: -logMIC: unit not given here
[6] = Staphylococcus aureus, MTCC 1430, read-out: MIC
[7] = Escherichia coli, MTCC 739, read-out: MIC
[8] = Aspergillus niger, MTCC 2425, read-out: MIC
[9] = Bacillus subtilis, MTCC 2423, read-out: MIC
[10] = Candida albicans, MTCC 227, read-out: MIC

MIC [1, 6] | MIC [2, 7] | MIC [3, 8] | MIC [4, 9] | MIC [5, 10] | MIC [1] | MIC [2] | MIC [3] | MIC [4] | MIC [5] | Compound | -logMIC [1] | -logMIC [2] | -logMIC [3] | -logMIC [4] | -logMIC [5]
21 µg/mL (≈ 93.2 µM) | 19 µg/mL (≈ 84.4 µM) | 11.5 µg/mL (≈ 51.1 µM) | 15 µg/mL (≈ 66.6 µM) | 11.5 µg/mL (≈ 51.1 µM) | – | – | – | – | – | COc1ccc(C(=O)NCCO)cc1OC | 1.04 | 1.08 | 1.29 | 1.18 | 1.29
22 µg/mL (≈ 98.1 µM) | 14 µg/mL (≈ 62.4 µM) | 12.5 µg/mL (≈ 55.7 µM) | 14 µg/mL (≈ 62.4 µM) | 10 µg/mL (≈ 44.6 µM) | – | – | – | – | – | COc1ccc(C(=O)OC(C)C)cc1OC | 1.01 | 1.2 | 1.25 | 1.2 | 1.35
18 µg/mL (≈ 59.5 µM) | 13 µg/mL (≈ 43 µM) | 13 µg/mL (≈ 43 µM) | 10.5 µg/mL (≈ 34.7 µM) | 16 µg/mL (≈ 52.9 µM) | – | – | – | – | – | COc1ccc(C(=O)Nc2cccc([N+](=O)[O-])c2)cc1OC | 1.22 | 1.36 | 1.36 | 1.46 | 1.27
18.5 µg/mL (≈ 68.2 µM) | 17 µg/mL (≈ 62.7 µM) | 12.5 µg/mL (≈ 46.1 µM) | 13 µg/mL (≈ 47.9 µM) | 13 µg/mL (≈ 47.9 µM) | – | – | – | – | – | COc1ccc(C(=O)Nc2ccc(C)cc2)cc1OC | 1.15 | 1.2 | 1.35 | 1.31 | 1.32
20 µg/mL (≈ 68.6 µM) | 17 µg/mL (≈ 58.3 µM) | 14 µg/mL (≈ 48 µM) | 12 µg/mL (≈ 41.1 µM) | 15 µg/mL (≈ 51.4 µM) | – | – | – | – | – | COc1ccc(C(=O)Nc2cccc(Cl)c2)cc1OC | 1.17 | 1.23 | 1.32 | 1.39 | 1.29
17 µg/mL (≈ 62.7 µM) | 18.5 µg/mL (≈ 68.2 µM) | 11 µg/mL (≈ 40.5 µM) | 15 µg/mL (≈ 55.3 µM) | 13 µg/mL (≈ 47.9 µM) | – | – | – | – | – | COc1ccc(C(=O)Nc2ccccc2C)cc1OC | 1.2 | 1.16 | 1.4 | 1.26 | 1.31
17 µg/mL (≈ 62.2 µM) | 19 µg/mL (≈ 69.5 µM) | 12 µg/mL (≈ 43.9 µM) | 15 µg/mL (≈ 54.9 µM) | 12 µg/mL (≈ 43.9 µM) | – | – | – | – | – | COc1ccc(C(=O)Nc2cccc(O)c2)cc1OC | 1.2 | 1.16 | 1.36 | 1.26 | 1.36
19 µg/mL (≈ 79.7 µM) | 19 µg/mL (≈ 79.7 µM) | 17 µg/mL (≈ 71.3 µM) | 15 µg/mL (≈ 63 µM) | 15 µg/mL (≈ 63 µM) | – | – | – | – | – | CCCCOC(=O)c1ccc(OC)c(OC)c1 | 1.1 | 1.1 | 1.15 | 1.2 | 1.2
20 µg/mL (≈ 83.9 µM) | 16 µg/mL (≈ 67.1 µM) | 12.5 µg/mL (≈ 52.5 µM) | 14 µg/mL (≈ 58.8 µM) | 13.5 µg/mL (≈ 56.7 µM) | 19 µg/mL (≈ 79.7 µM) | 19 µg/mL (≈ 79.7 µM) | 16 µg/mL (≈ 67.1 µM) | 16 µg/mL (≈ 67.1 µM) | 11 µg/mL (≈ 46.2 µM) | COc1ccc(C(=O)OCC(C)C)cc1OC | 1.08 and 1.1 | 1.17 and 1.1 | 1.28 and 1.17 | 1.23 and 1.17 | 1.25 and 1.34
22 µg/mL (≈ 99 µM) | 18 µg/mL (≈ 81 µM) | 14 µg/mL (≈ 63 µM) | 12.5 µg/mL (≈ 56.2 µM) | 18 µg/mL (≈ 81 µM) | – | – | – | – | – | C=CCOC(=O)c1ccc(OC)c(OC)c1 | 1 | 1.1 | 1.2 | 1.25 | 1.1
16.5 µg/mL (≈ 61.3 µM) | 16.5 µg/mL (≈ 61.3 µM) | 12 µg/mL (≈ 44.6 µM) | 12.5 µg/mL (≈ 46.4 µM) | 12.5 µg/mL (≈ 46.4 µM) | – | – | – | – | – | COc1ccc(C(=O)N(CCO)CCO)cc1OC | 1.21 | 1.21 | 1.36 | 1.31 | 1.31
20 µg/mL (≈ 79.3 µM) | 16 µg/mL (≈ 63.4 µM) | 12.5 µg/mL (≈ 49.5 µM) | 12.5 µg/mL (≈ 49.5 µM) | 16 µg/mL (≈ 63.4 µM) | – | – | – | – | – | COc1ccc(C(=O)OCCC(C)C)cc1OC | 1.1 | 1.2 | 1.3 | 1.31 | 1.2
17 µg/mL (≈ 56.2 µM) | 21 µg/mL (≈ 69.5 µM) | 13 µg/mL (≈ 43 µM) | 11.5 µg/mL (≈ 38 µM) | 14 µg/mL (≈ 46.3 µM) | – | – | – | – | – | COc1ccc(C(=O)Nc2ccc([N+](=O)[O-])cc2)cc1OC | 1.25 | 1.16 | 1.35 | 1.41 | 1.32
20 µg/mL (≈ 83.9 µM) | 20 µg/mL (≈ 83.9 µM) | 12 µg/mL (≈ 50.4 µM) | 15 µg/mL (≈ 63 µM) | 10 µg/mL (≈ 42 µM) | – | – | – | – | – | COc1ccc(C(=O)OC(C)(C)C)cc1OC | 1.08 | 1.08 | 1.3 | 1.2 | 1.38

Compound | MIC [1, 6] | MIC [2, 7] | MIC [3, 8] | MIC [4, 9] | MIC [5, 10] | MIC [1] | MIC [2] | MIC [3] | MIC [4] | MIC [5] | -logMIC [1] | -logMIC [2] | -logMIC [3] | -logMIC [4] | -logMIC [5]
COC(=O)c1ccc(OC)c(OC)c1 [VERATRIC ACID METHYL ESTER] | 18 µg/mL (≈ 91.7 µM) | 18 µg/mL (≈ 91.7 µM) | 14 µg/mL (≈ 71.4 µM) | 12 µg/mL (≈ 61.2 µM) | 12 µg/mL (≈ 61.2 µM) | – | – | – | – | – | 1.04 | 1.04 | 1.15 | 1.2 | 1.2
